Reference: ChEMBL document CHEMBL4342502, “Synthesis and Antichlamydial Activity of Molecules Based on Dysregulators of Cylindrical Proteases” (J Med Chem, 2020)
Active and inactive are the calls of the source. The rule behind the calls is not given here.

How the values were obtained:
[1] = tested on: Chlamydia trachomatis; assay: Anti-Chlamydial activity against Chlamydia trachomatis Serovar LGV-L2 infected in Hep2 cells assessed as reduction in size and number of chlamydial inclusion at 4 ug/ml treated at 8 hrs post-infection and 24 hrs later re-infecting fresh Hep2 cells monolayer with infected cells and measured at 24 hrs post re-infection by immunofluorescence staining based microscopy analysis; format: functional, organism-based
Outline: (§1)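 HEp-2 cells in DMEM with 10% FBS, infected with C. trachomatis L2 at MOI 1. Compounds added 8 hpi in triplicate; DMSO stocks at 50 mg/mL. At 24 hpi lysates collected in sucrose storage medium, frozen at −80 °C, and used to infect fresh HEp-2 monolayers in 10-fold dilutions. After 24 h, stained with goat anti-MOMP and Alexa488 secondary. Inclusions counted in 15 fields at 20x; IFU = mean count per field corrected for dilution.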

[2] = tested on: Chlamydia trachomatis; assay: Anti-chlamydial activity against Chlamydia trachomatis Serovar LGV-L2 infected in Hep2 cells assessed as reduction in chlamydial inclusion growth by measuring appearance of small and irregular inclusions at 3 ug/ml treated at 8 hrs post-infection and 24 hrs later re-infecting fresh Hep2 cells monolayer with infected cells and measured at 24 hrs post re-infection by immunofluorescence staining based microscopy analysis; format: functional, organism-based; outline: as §1
[3] = tested on: Chlamydia trachomatis; assay: Anti-Chlamydial activity against Chlamydia trachomatis Serovar LGV-L2 infected in Hep2 cells assessed as reduction in size and number of chlamydial inclusion at 1 ug/ml treated at 8 hrs post-infection and 24 hrs later re-infecting fresh Hep2 cells monolayer with infected cells and measured at 24 hrs post re-infection by immunofluorescence staining based microscopy analysis; format: functional, organism-based; outline: as §1
[4] = tested on: HEp-2; assay: Toxicity in human Hep2 cells infected with Chlamydia trachomatis Serovar LGV-L2 assessed as cell morphology at 50 ug/ml treated at 8 hrs post-infection and measured at 24 hrs post-infection by phase contrast microscopy; format: cell-based
Outline: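 HEp-2 cells grown in DMEM with 2% L-glutamine and 10% FBS at 37 °C, infected with C. trachomatis serovar L2. Compound at 50 μg/mL added 8 h post-infection, then incubated 16 h more (24 h total). Cell morphology and viability checked by phase-contrast microscopy alongside untreated infected cells.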

[5] = tested on: Chlamydia trachomatis; assay: Anti-chlamydial activity against Chlamydia trachomatis Serovar LGV-L2 infected in Hep2 cells assessed as inhibition of chlamydial inclusion at 50 ug/ml treated at 8 hrs post infection and measured at 24 hrs post-infection by immunofluorescence assay; format: functional, organism-based
Outline: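 HEp-2 cells infected with C. trachomatis serovar L2. Compounds at 50 μg/mL added 8 hpi; inclusion number and size assessed by immunofluorescence at 24 hpi against untreated cells. Cell morphology and viability checked by phase-contrast microscopy.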

[6] = Mutagenicity in Drosophila melanogaster somatic cells assessed as frequency of clone formation in HB crosses at 0.25 to 1 mM by SMART assay; format: ADME; settings: 1000 µM
Outline: (§2)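 Drosophila SMART wing-spot assay, ST and HB crosses. Third-instar larvae (72 ± 4 h) placed on hydrated instant mashed potato medium containing compound at 0.25, 0.5 or 1.0 mM final. Negative control: water with 1% Tween-80 and 3% ethanol. Statistics by Frei and Würgler two-sided U test, P≤0.05.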

[7] = Drug metabolism in human liver microsomes assessed as amount of drug modified at 1 ug/ml […] in presence of NADPH by LC-MS/MS analysis; format: ADME, Microsome; settings: read-out: Drug metabolism
[8] = Intrinsic clearance in human liver microsomes at 1 ug/ml measured per mg protein up to 60 mins by LC-MS/MS analysis; format: ADME, Microsome; settings: microsomes, 1 h
Outline: (§3)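 Human liver microsomes (1.0 mg/mL protein) in 100 mM phosphate pH 7.4 with 10 mM MgCl2 and 2 mM NADPH, preincubated 10 min at 37 °C. Reaction started with compound at 1 μg/mL. Sampled at 0, 5, 15, 20, 30, 45 and 60 min and quenched in methanol with internal standard. Controls: no NADPH (negative), testosterone (positive). Analysed by LC-MS/MS, triplicate.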

[9] = tested on: Cryptococcus neoformans; assay: Antifungal activity against Cryptococcus neoformans var. grubii H99 ATCC […] as fungal growth inhibition at 32 ug/ml measured after 16 hrs by broth microdilution method; format: functional, organism-based; settings: var. grubii H99 ATCC 208821
[10] = Stability of the compound in simulated gastric fluid at 50 uM and pH 1.2 at 37 degree C measured up to 120 mins by HPLC-ESI/MS analysis; settings: simulated gi fluid, pH 1.2, 2 h
[11] = tested on: Klebsiella pneumoniae; assay: Antibacterial activity against Klebsiella pneumoniae ATCC 700603 assessed as bacterial growth inhibition at 32 ug/ml measured after 16 hrs by broth microdilution method; format: functional, organism-based
[12] = tested on: Acinetobacter baumannii; assay: Antibacterial activity against Acinetobacter baumannii ATCC 19606 assessed as bacterial growth inhibition at 32 ug/ml measured after 16 hrs by broth microdilution method; format: functional, organism-based; settings: ATCC 19606 = CIP 70.34 = JCM 6841
[13] = tested on: Escherichia coli; assay: Antibacterial activity against Escherichia coli ATCC 25922 assessed as bacterial growth inhibition at 32 ug/ml measured after 16 hrs by broth microdilution method; format: functional, organism-based
[14] = Mutagenicity in Drosophila melanogaster somatic cells assessed as frequency of clone formation in ST crosses at 0.25 to 1 mM by SMART assay; format: ADME; settings: 1000 µM; outline: as §2
[15] = tested on: Staphylococcus aureus; assay: Antibacterial activity against Staphylococcus aureus JE2 assessed as bacterial growth inhibition at 32 ug/ml measured after 16 hrs by broth microdilution method; format: functional, organism-based
Outline: (§4)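 Broth microdilution in Mueller Hinton broth, triplicate. Direct colony suspension at 1.5 x 10^8 CFU/mL diluted to ~10^5 CFU/mL. Serial dilutions made from DMSO stocks at 1 mg/mL; vancomycin positive control, blank medium negative control. Incubated 16 h at optimum temperature. MIC is the lowest concentration without visible growth at 600 nm; mean of triplicate determinations.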

[16] = Half life in human liver microsomes at 1 ug/ml measured up to 60 mins by LC-MS/MS analysis; format: ADME, Microsome; settings: microsomes, 1 h; outline: as §3
[17] = tested on: Candida albicans; assay: Antifungal activity against Candida albicans ATCC 90028 assessed as fungal growth inhibition at 32 ug/ml measured after 16 hrs by broth microdilution method; format: functional, organism-based
[18] = tested on: Escherichia coli; assay: Antibacterial activity against Escherichia coli K12 assessed as bacterial growth inhibition at 32 ug/ml measured after 16 hrs by broth microdilution method; format: functional, organism-based; settings: K-12; outline: as §4
[19] = tested on: HaCaT; assay: Cytotoxicity against immortal human HaCaT cells assessed as reduction in cell viability at 50 ug/ml after 24 hrs by CCK-8 assay; format: cell-based
Outline: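 HeLa 229 and HaCaT cells in DMEM with 10% FBS and 1% penicillin/streptomycin, 37 °C, 5% CO2, seeded at 5000 cells/well. Next day treated with 50 μg/mL in triplicate, with matching DMSO controls. After 24 h, CCK-8 added for 2 h; corrected absorbance read at 450 nm.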

[20] = tested on: Staphylococcus aureus; assay: Antibacterial activity against methicillin-resistant Staphylococcus aureus ATCC 43300 assessed as bacterial growth inhibition at 32 ug/ml measured after 16 hrs by broth microdilution method; format: functional, organism-based
[21] = tested on: Chlamydia trachomatis; assay: Anti-chlamydial activity against Chlamydia trachomatis Serovar LGV-L2 infected in Hep2 cells assessed as reduction in chlamydial infectivity by measuring decrease in inclusion forming units at 50 ug/ml treated at 8 hrs post-infection and 24 hrs later re-infecting fresh Hep2 cells monolayer with infected cells and measured at 24 hrs post re-infection by immunofluorescence staining based microscopy analysis; format: functional, organism-based; outline: as §1
[22] = Stability of compound in mouse pre-heated plasma at 50 uM incubated up to 120 mins by HPLC-ESI/MS analysis; format: ADME, cell-free; settings: 2 h
Outline: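 Compounds from 2.5 mM DMSO stocks incubated at 50 μM final in mouse plasma diluted to 80% with PBS, preheated, 37 °C, shaking. Sampled at 0, 15, 30, 60, 90 and 120 min and quenched with cold acetonitrile. Centrifuged; supernatant analysed by HPLC-ESI-MS. Peak area reported relative to time zero. Enalapril positive control; triplicate.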

[23] = Stability of compound in human liver microsomes at 1 ug/ml measured up to 60 mins in absence of NADPH by LC-MS/MS analysis; format: ADME, Microsome; settings: 1 h; outline: as §3
[24] = tested on: HeLa 229; assay: Cytotoxicity against human HeLa 229 cells assessed as cell viability at 50 ug/ml after 24 hrs by CCK-8 assay relative to control; format: cell-based; settings: hela 229, 24 h
Outline: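 HeLa 229 cells kept in DMEM with 10% FBS and 1% penicillin/streptomycin at 37 °C, 5% CO2. Seeded at 5000 cells/well and dosed next day at 50 μg/mL in triplicate for 24 h, against DMSO-matched controls. CCK-8 reagent added for 2 h, then corrected absorbance read at 450 nm.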

[25] = Toxicity in Drosophila melanogaster assessed as survival rate at 0.25 to 1 mM; settings: 1000 µM
Outline: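 Drosophila SMART assay using third-instar larvae (72 ± 4 h) from ST and HB crosses. Larvae exposed in hydrated instant mashed-potato medium at 0.25, 0.5 and 1.0 mM final. Vehicle control: water with 1% Tween-80 and 3% ethanol. Survival of treated groups compared statistically with the vehicle control.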

[26] = tested on: Pseudomonas aeruginosa; assay: Antibacterial activity against Pseudomonas aeruginosa ATCC 27853 assessed as bacterial growth inhibition at 32 ug/ml measured after 16 hrs by broth microdilution method; format: functional, organism-based
[27] = Hepatic intrinsic clearance in human liver microsomes at 1 ug/ml measured per kg body weight up to 60 mins by LC-MS/MS analysis; format: ADME, Microsome; settings: 1 h
[28] = tested on: Chlamydia trachomatis; assay: Anti-chlamydial activity against Chlamydia trachomatis Serovar LGV-L2 infected in Hep2 cells assessed as reduction in chlamydial inclusion growth by measuring appearance of small and irregular inclusions at 128 ug/ml treated at 8 hrs post-infection and 24 hrs later re-infecting fresh Hep2 cells monolayer with infected cells and measured at 24 hrs post re-infection by immunofluorescence staining based microscopy analysis; format: functional, organism-based; outline: as §1
[29] = tested on: Neisseria meningitidis; assay: Antimicrobial activity against Neisseria meningitidis MC58 assessed as bacterial growth inhibition measured after 18 to 20 hrs; format: functional
[30] = tested on: Chlamydia trachomatis; assay: Anti-Chlamydial activity against Chlamydia trachomatis Serovar LGV-L2 infected in Hep2 cells assessed as reduction in size and number of chlamydial inclusion at 50 ug/ml treated at 8 hrs post-infection and 24 hrs later re-infecting fresh Hep2 cells monolayer with infected cells and measured at 24 hrs post re-infection by immunofluorescence staining based microscopy analysis; format: functional, organism-based; outline: as §1
[31] = tested on: Haemophilus influenzae; assay: Antimicrobial activity against Haemophilus influenzae H2192 assessed as bacterial growth inhibition measured after 18 to 20 hrs; format: functional

CC[C@H]1OC(=O)[C@H](C)[C@@H](O[C@H]2C[C@@](C)(OC)[C@@H](O)[C@H](C)O2)[C@H](C)[C@@H](O[C@@H]2O[C@H](C)C[C@H](N(C)C)[C@H]2O)[C@](C)(O)C[C@@H](C)CN(C)[C@H](C)[C@@H](O)[C@]1(C)O
inhibition [1]: Active

CC1(C)S[C@@H]2[C@H](NC(=O)Cc3ccccc3)C(=O)N2[C@H]1C(=O)O
inhibition [2]: Active

C[C@H]1c2cccc(O)c2C(=O)C2=C(O)[C@]3(O)C(=O)C(C(N)=O)=C(O)[C@@H](N(C)C)[C@@H]3[C@@H](O)[C@@H]21
inhibition [3]: Active

CC(C)(Sc1ccc(C(F)(F)F)cn1)C(=O)NCCCc1ccccc1
Activity [4]: Toxic

CC(C)(C(=O)NCCOc1ccccc1)S(=O)(=O)c1ccc(C(F)(F)F)cc1
inhibition [5]: Active
Activity [6]: Non-Toxic
metabolised at 10 min, 1 ug/ml [7]: 90%
microsomal intrinsic clearance [8]: 233.77 µL/min
inhibition [9]: inactive
Stability [10]: Stable
inhibition [11]: inactive
inhibition [12]: inactive
inhibition [13]: inactive
Activity [14]: Non-Toxic
inhibition [15]: inactive
t1/2 [16]: 2.98 min
inhibition [17]: inactive
inhibition [18]: inactive
Activity [19]: Non-Toxic
inhibition [20]: inactive
inhibition [21]: Active
Stability [22]: Stable
Stability [23]: Stable
Activity [24]: < 65%
Activity [25]: Non-Toxic
inhibition [26]: inactive
CLH [27]: 1840 mL/min/kg

CN[C@@H]1[C@H](O)[C@H](NC)[C@H]2O[C@@]3(O)C(=O)C[C@@H](C)O[C@H]3O[C@@H]2[C@H]1O
inhibition [28]: Active

CC(C)(C(=O)NCCCc1ccccc1)S(=O)(=O)c1ccc(C(F)(F)F)cn1
Activity [29]: 16 µg/mL
inhibition [30]: Active
inhibition [21]: Active
Activity [31]: 8 µg/mL

CC(C)(C(=O)NCCSc1ccc(Cl)cc1)S(=O)(=O)c1ccc(C(F)(F)F)cn1
inhibition [5]: inactive
Activity [6]: Non-Toxic
inhibition [9]: inactive
inhibition [11]: inactive
inhibition [12]: inactive
inhibition [13]: inactive
Activity [14]: Non-Toxic
inhibition [15]: inactive
inhibition [17]: inactive
inhibition [18]: inactive
inhibition [20]: inactive
Activity [24]: < 65%
Activity [25]: Non-Toxic
inhibition [26]: inactive
